Data from ChEMBL document CHEMBL5678806, “NMS-P937, an orally available, specific small-molecule polo-like kinase 1 inhibitor with antitumor activity in solid and hematologic malignancies” (Mol Cancer Ther, 2012).
Calls of active or inactive are those of the source. The calls are words filed in the database; no cut-off is given here.

Assays:
COLO 205 = experiment: Antitumor activity against human COLO 205 cells xenografted in nu/nu mouse assessed as tumor growth inhibition at 60 mg/kg, po administered for 10 days; type: functional, organism-based; conditions: time 10.0 day
[1] = molecular target: Eukaryotic translation initiation factor 2-alpha kinase 3 (Homo sapiens, UniProt Q9NZJ5); experiment: Inhibition of PERK (unknown origin) in presence of [gamma-33P]ATP
[2] = Inhibition of CDK2/CycA (unknown origin) in presence of [gamma-33P]ATP; design: species or system Homo sapiens
U-251 = experiment: Antiproliferative activity against human U-251 cells assessed as inhibition of cell growth incubated for 72 hrs by cell-titer glo assay; type: functional, cell-based; conditions: U-251, 72 h
Caco-2 = experiment: Antiproliferative activity against human Caco-2 cells assessed as inhibition of cell growth incubated for 72 hrs by cell-titer glo assay; type: functional, cell-based; conditions: Caco-2, 72 h
Outline: (§1)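 Cells seeded 10,000–30,000/cm² (adherent) or 100,000/mL (suspension) in medium with 10% fetal calf serum; after 24 h treated in duplicate with serial dilutions for 72 h. Viable cells read by CellTiter-Glo luminescence; IC50 from sigmoidal fit; at least two independent experiments.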

[3] = molecular target: Casein kinase I isoform gamma-2 (Homo sapiens) (UniProt P78368); experiment: Inhibition of N-terminal 6His-tagged recombinant human CK1gamma2 ( 18 to end residues) expressed in baculovirus infected Sf21 cells assessed as residual activity at 1 uM relative to control
Casein kinase I isoform gamma-2 (Homo sapiens), sequence (P78368 whole entry, looked up, the tested form may be a part, canonical isoform): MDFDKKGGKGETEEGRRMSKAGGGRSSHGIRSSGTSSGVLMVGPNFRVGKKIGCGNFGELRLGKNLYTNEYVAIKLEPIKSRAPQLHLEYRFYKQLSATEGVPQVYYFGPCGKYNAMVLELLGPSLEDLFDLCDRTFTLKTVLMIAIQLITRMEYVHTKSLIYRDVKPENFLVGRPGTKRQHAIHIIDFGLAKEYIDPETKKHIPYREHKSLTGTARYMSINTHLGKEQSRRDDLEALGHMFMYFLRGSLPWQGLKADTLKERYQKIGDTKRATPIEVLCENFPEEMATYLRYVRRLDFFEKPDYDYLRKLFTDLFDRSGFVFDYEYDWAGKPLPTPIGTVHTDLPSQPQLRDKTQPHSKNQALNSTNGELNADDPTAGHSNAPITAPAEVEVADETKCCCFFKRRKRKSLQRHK

[4] = molecular target: Casein kinase I isoform gamma-1 (Homo sapiens) (UniProt Q9HCP0); experiment: Inhibition of N-terminal 6His-tagged recombinant human CK1gamma1 (25 to 355 residues) expressed in baculovirus infected Sf21 cells assessed as residual activity at 1 uM relative to control
Casein kinase I isoform gamma-1 (Homo sapiens), sequence (Q9HCP0 whole entry, looked up, the tested form may be a part, canonical isoform): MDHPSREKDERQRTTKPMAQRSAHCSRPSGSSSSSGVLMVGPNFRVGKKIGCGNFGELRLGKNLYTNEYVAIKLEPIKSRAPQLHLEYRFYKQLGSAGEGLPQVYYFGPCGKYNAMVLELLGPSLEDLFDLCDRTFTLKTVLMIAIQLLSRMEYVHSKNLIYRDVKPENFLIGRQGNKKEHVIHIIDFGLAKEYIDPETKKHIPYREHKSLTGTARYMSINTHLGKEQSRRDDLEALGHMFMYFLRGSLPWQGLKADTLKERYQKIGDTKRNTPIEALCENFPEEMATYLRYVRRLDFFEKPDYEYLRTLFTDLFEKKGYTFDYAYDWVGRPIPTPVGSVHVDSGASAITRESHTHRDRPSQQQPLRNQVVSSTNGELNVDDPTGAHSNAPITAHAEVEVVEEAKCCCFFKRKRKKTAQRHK

A549 = experiment: Antiproliferative activity against human A549 cells assessed as inhibition of cell growth incubated for 72 hrs by cell-titer glo assay; type: functional, cell-based; conditions: A549, 72 h; outline: as §1
[5] = molecular target: Tyrosine-protein kinase ABL2 (Mus musculus) (UniProt Q4JIM5); experiment: Inhibition of N-terminal His6-tagged recombinant mouse Arg (27 to end residues) expressed in Sf21 cells assessed as residual activity at 1 uM relative to control
Tyrosine-protein kinase ABL2 (Mus musculus), sequence (Q4JIM5 whole entry): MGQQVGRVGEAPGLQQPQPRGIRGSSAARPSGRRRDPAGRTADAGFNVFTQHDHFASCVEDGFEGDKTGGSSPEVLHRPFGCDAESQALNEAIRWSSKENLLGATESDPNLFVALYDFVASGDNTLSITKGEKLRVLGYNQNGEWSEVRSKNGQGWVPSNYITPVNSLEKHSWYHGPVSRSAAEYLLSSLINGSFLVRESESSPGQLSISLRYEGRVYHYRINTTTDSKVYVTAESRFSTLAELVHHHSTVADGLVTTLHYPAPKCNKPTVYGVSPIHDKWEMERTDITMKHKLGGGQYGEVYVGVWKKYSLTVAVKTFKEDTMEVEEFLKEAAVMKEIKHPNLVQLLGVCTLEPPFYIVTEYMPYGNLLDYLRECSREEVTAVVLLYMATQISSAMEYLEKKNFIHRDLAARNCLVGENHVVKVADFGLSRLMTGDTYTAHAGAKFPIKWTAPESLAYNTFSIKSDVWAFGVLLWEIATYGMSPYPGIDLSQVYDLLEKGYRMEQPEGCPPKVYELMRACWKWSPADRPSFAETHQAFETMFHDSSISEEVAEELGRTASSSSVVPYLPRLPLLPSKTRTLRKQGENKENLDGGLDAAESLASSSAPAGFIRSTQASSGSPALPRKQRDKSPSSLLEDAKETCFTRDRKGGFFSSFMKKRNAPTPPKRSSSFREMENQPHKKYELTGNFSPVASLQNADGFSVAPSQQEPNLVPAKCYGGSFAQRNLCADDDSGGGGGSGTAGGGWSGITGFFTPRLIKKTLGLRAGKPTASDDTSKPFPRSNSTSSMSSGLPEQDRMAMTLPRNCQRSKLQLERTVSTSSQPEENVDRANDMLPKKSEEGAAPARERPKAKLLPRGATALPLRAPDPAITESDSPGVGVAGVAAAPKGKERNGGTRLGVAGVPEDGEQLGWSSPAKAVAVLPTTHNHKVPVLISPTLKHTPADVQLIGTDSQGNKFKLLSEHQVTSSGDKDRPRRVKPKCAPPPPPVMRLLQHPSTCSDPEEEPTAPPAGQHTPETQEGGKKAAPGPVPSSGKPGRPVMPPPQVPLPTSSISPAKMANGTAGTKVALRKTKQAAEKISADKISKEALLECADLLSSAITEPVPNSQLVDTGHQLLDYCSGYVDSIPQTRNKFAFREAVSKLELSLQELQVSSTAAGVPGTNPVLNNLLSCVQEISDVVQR

NCI-H838 = experiment: Antiproliferative activity against human NCI-H838 cells assessed as inhibition of cell growth incubated for 72 hrs by cell-titer glo assay; type: functional, cell-based; conditions: NCI-H838, 72 h
Outline: (§2)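 Cells from ATCC or ECACC, kept in supplier-recommended medium with 1% penicillin-streptomycin at 37°C, 5% CO₂. Seeded at 10,000–30,000/cm² (adherent) or 100,000/mL (nonadherent) in medium with 10% fetal calf serum. Dosed after 24 h in duplicate with serial dilutions. Viable cells read by CellTiter-Glo 72 h later. IC50 from sigmoidal fit. At least two independent experiments.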

A2780 [6] = experiment: Induction of mitosis in human A2780 cells xenografted in nu/nu mouse assessed as decreased NPM phosphorylation on Thr199 at 60 mg/kg, po administered for 12 to 24 hrs by immunohistochemistry analysis; type: functional, organism-based; conditions: time lower […], time upper 24.0 hrs
[7] = Oral bioavailability in nu/nu mouse at 10 mg/kg by LC-MS analysis; type: ADME, organism-based; conditions: in vivo
[8] = Antiproliferative activity against human AML-NS8 cells assessed as inhibition of cell growth incubated for 72 hrs by cell-titer glo assay; type: functional, cell-based; conditions: AML-NS8, 72 h; outline: as §1
KARPAS-299 = experiment: Antiproliferative activity against human KARPAS-299 cells assessed as inhibition of cell growth incubated for 72 hrs by cell-titer glo assay; type: functional, cell-based; conditions: KARPAS-299, 72 h
Outline: (§3)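 Cells seeded at 10,000–30,000/cm² (adherent) or 100,000/mL (nonadherent) in medium with 10% fetal calf serum; after 24 h, treated in duplicate with serial dilutions for 72 h. Viable cell number read by CellTiter-Glo luminescence; IC50 from sigmoidal fit; at least two independent experiments.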

Granta-519 = experiment: Antiproliferative activity against human Granta-519 cells assessed as inhibition of cell growth incubated for 72 hrs by cell-titer glo assay; type: functional, cell-based; conditions: Granta-519, 72 h; outline: as §3
[9] = Antiproliferative activity against human CL-11 cells assessed as inhibition of cell growth incubated for 72 hrs by cell-titer glo assay; type: functional, cell-based; conditions: CL-11, 72 h; outline: as §1
A2780 [10] = experiment: Induction of cell cycle arrest in human A2780 cells assessed as accumulation of cells in G2/M phase by measuring upregulated PLK1 expression incubated for 24 hrs by Western blotting analysis; type: functional, cell-based; conditions: dose 0.02-0.2 µmol/L
Outline: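 A2780 ovarian carcinoma cells treated 24 h with a range of concentrations, with DMSO and nocodazole controls. 20 µg protein extract separated by SDS-PAGE and immunoblotted with chemiluminescent detection. Probed for total and phospho-Thr210 PLK1, phospho-Ser10 histone H3, phospho-Thr199 NPM and phospho-Tyr15 CDK1. Total NPM, tubulin and total CDK1 served as loading controls.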

[11] = molecular target: G protein-coupled receptor kinase 6 (Homo sapiens) (UniProt P43250); experiment: Inhibition of N-terminal 6His-tagged recombinant full-length human GRK6 expressed in baculovirus infected Sf21 cells assessed as residual activity at 1 uM relative to control
G protein-coupled receptor kinase 6 (Homo sapiens), sequence (P43250 whole entry, looked up): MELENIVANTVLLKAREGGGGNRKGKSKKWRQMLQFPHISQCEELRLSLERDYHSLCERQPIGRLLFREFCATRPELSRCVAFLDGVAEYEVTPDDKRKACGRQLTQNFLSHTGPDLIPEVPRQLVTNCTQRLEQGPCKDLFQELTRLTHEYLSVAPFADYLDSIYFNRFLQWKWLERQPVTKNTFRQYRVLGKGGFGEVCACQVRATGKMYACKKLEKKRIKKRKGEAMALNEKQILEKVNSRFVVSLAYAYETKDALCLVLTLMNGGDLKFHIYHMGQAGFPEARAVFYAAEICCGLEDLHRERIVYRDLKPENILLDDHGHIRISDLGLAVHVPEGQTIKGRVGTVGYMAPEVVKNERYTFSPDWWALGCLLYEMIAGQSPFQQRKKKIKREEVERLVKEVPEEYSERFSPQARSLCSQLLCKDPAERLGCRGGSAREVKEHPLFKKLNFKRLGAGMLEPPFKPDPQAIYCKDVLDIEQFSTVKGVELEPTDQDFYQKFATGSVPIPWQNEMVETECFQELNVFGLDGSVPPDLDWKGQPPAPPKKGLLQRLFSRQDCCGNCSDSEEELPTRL

[12] = Antiproliferative activity against human GM14788 cells assessed as inhibition of cell growth incubated for 72 hrs by cell-titer glo assay; type: functional, cell-based; conditions: GM14788, 72 h; outline: as §3
[13] = molecular target: Homeodomain-interacting protein kinase 1 (Homo sapiens) (UniProt Q86Z02); experiment: Inhibition of N-terminal 6His-tagged recombinant human HIPK1 (158 to 555 residues) expressed in baculovirus infected Sf21 cells assessed as residual activity at 1 uM relative to control
Homeodomain-interacting protein kinase 1 (Homo sapiens), sequence (Q86Z02 whole entry, looked up, the tested form may be a part): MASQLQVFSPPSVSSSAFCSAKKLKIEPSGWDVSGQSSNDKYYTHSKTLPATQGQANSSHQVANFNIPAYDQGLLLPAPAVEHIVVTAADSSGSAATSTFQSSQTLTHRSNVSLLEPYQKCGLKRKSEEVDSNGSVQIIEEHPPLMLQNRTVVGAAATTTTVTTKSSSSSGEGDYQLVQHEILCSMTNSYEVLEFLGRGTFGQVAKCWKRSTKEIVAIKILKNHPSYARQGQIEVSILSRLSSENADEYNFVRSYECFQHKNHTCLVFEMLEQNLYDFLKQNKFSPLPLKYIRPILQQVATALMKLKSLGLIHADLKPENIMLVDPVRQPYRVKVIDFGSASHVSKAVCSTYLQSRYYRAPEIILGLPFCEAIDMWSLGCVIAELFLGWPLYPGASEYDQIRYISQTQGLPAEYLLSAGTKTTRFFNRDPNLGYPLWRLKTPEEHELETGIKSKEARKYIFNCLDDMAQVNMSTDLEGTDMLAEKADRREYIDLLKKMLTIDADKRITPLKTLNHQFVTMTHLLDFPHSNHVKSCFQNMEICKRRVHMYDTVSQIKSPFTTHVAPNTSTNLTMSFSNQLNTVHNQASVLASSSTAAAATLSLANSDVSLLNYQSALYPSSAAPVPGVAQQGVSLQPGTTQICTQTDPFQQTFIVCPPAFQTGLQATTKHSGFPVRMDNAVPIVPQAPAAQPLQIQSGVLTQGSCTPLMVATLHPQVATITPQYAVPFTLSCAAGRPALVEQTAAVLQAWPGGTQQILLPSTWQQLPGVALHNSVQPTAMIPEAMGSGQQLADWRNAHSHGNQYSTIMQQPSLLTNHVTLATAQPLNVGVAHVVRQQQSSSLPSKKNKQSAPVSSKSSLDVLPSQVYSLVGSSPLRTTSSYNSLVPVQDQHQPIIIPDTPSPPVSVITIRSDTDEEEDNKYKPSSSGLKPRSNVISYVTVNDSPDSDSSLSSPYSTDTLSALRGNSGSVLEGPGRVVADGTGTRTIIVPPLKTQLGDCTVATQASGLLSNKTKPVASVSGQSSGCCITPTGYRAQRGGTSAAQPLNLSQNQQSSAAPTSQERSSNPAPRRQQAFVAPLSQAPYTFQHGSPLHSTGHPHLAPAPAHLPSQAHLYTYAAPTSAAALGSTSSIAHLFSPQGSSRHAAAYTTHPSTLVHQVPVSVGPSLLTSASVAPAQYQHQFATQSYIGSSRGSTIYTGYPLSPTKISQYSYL

[14] = Inhibition of PKAalpha (unknown origin) in presence of [gamma-33P]ATP; design: species or system Homo sapiens
[15] = Antiproliferative activity against human NCI-H2110 cells assessed as inhibition of cell growth incubated for 72 hrs by cell-titer glo assay; type: functional, cell-based; conditions: NCI-H2110, 72 h; outline: as §2
[16] = molecular target: Serine/threonine-protein kinase PAK 4 (Homo sapiens, UniProt O96013); experiment: Inhibition of PAK4 (unknown origin) in presence of [gamma-33P]ATP
[17] = molecular target: Serine/threonine-protein kinase Nek6 (Homo sapiens, UniProt Q9HC98); experiment: Inhibition of NEK6 (unknown origin) in presence of [gamma-33P]ATP
Serine/threonine-protein kinase Nek6, sequence (Q9HC98 whole entry): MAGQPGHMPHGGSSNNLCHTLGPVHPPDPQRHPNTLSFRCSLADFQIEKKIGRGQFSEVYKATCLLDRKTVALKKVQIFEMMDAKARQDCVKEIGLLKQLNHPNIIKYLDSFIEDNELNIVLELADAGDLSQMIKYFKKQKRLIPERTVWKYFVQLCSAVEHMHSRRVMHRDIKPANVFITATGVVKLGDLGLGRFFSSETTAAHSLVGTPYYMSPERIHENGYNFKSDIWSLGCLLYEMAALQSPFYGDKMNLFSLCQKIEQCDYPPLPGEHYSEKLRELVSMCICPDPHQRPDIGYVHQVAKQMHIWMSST

MV4-11 = experiment: Antiproliferative activity against human MV4-11 cells assessed as inhibition of cell growth incubated for 72 hrs by cell-titer glo assay; type: functional, cell-based; conditions: MV4-11, 72 h; outline: as §2
[18] = molecular target: Casein kinase I isoform gamma-3 (Homo sapiens) (UniProt Q9Y6M4); experiment: Inhibition of N-terminal 6His-tagged recombinant human CK1gamma3 (1 to 330 residues) expressed in baculovirus infected Sf21 cells assessed as residual activity at 1 uM relative to control
Casein kinase I isoform gamma-3 (Homo sapiens), sequence (Q9Y6M4 whole entry, looked up, the tested form may be a part, canonical isoform): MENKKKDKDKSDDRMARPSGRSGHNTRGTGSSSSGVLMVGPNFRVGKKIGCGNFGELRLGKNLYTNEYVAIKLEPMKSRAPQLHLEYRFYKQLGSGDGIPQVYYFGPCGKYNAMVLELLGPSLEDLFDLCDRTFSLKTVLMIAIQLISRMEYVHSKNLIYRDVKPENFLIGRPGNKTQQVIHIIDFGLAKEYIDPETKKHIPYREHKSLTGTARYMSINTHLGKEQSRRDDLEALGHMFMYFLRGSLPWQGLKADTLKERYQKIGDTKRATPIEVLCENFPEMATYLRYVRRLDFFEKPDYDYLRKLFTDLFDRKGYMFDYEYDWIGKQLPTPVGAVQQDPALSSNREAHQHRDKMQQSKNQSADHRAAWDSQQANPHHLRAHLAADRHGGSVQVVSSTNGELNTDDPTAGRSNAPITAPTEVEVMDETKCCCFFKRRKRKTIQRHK

NHDF = experiment: Induction of mitosis in human NHDF cells at 0.0001 to 100 uM incubated for >= 24 hrs followed by compound washout by cell titer glow assay; type: toxicity, cell-based; conditions: dose 0.0001-100 µM
HCT-15 = experiment: Antiproliferative activity against human HCT-15 cells assessed as inhibition of cell growth incubated for 72 hrs by cell-titer glo assay; type: functional, cell-based; conditions: HCT-15, 72 h; outline: as §3
[19] = AUC in Sprague-Dawley rat at 10 mg/kg, iv by LC-MS analysis; type: ADME, organism-based; conditions: in vivo

Q: Which results are given for CN1CCN(c2ccc(OC(F)(F)F)c(Nc3ncc4c(n3)-c3c(c(C(N)=O)nn3CCO)CC4)c2)CC1 [ONVANSERTIB]?
A: TGI (COLO 205): Active; IC50 [1]: > 10000 nM; IC50 [2]: > 10000 nM; IC50 (U-251): 190 nM; IC50 (Caco-2): 4760 nM; Activity [3]: 69%; Activity [4]: 60%; IC50 (A549): 175 nM; Activity [5]: 85%; IC50 (NCI-H838): 119 nM; Activity (A2780 [6]): Active; bioavailability [7]: 24%; IC50 [8]: 36 nM; IC50 (KARPAS-299): 53 nM; IC50 (Granta-519): 29 nM; IC50 [9]: 139 nM; Activity (A2780 [10]): Dose-Dependent Effect; Activity [11]: 93%; IC50 [12]: 82 nM; Activity [13]: 90%; IC50 [14]: > 10000 nM; IC50 [15]: 68 nM; IC50 [16]: > 10000 nM; IC50 [17]: > 10000 nM; IC50 (MV4-11): 58 nM; Activity [18]: 39%; Activity (NHDF): Toxic; IC50 (HCT-15): 156 nM; AUC [19]: 13.8 µM·h
